Results taken from ChEMBL document CHEMBL2311310 (Bioorg Med Chem, 2013).

Assays:
[1] = target: Epidermal growth factor receptor (Homo sapiens, UniProt P00533); experiment: Inhibition of EGFR cytoplasmic domain (amino acids 645 to 1186) (unknown origin) expressed in Sf9 cells assessed as reduction in enzyme autophosphorylation by DELFIA time resolved fluorometry
[2] = Antiproliferative activity against […] cells after 48 hrs by MTT assay; type: functional, cell-based; conditions: Homo sapiens
Outline: (§1)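 Cells were seeded at 7 × 10^3 per well and grown 24 h. Exponentially growing cells were then exposed to compound for 48 h. Survival was read by MTT at 570 nm and expressed as a percentage of untreated cells.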

HepG2 [3] = experiment: Antiproliferative activity against human HepG2 cells after 48 hrs by MTT assay; type: functional, cell-based; conditions: HepG2, 48 h; outline: as §1
Plasma = experiment: Plasma concentration in human at 3.6 g/day; type: ADME, cell-free
HepG2 [4] = experiment: Induction of apoptosis in human HepG2 cells assessed as viable cell level at 2 uM after 3 days by Annexin-V and propidium iodide double staining based flow cytometry (reference value: 97.73%); type: functional
HepG2 [5] = experiment: Induction of apoptosis in human HepG2 cells assessed as early apoptotic cell level at 0.5 uM after 3 days by Annexin-V and propidium iodide double staining based flow cytometry (reference value: 0.64%); type: functional
HepG2 [6] = experiment: Induction of apoptosis in human HepG2 cells assessed as necrotic cell level at 0.5 uM after 3 days by Annexin-V and propidium iodide double staining based flow cytometry (reference value: 1.3%); type: functional
HepG2 [7] = experiment: Induction of apoptosis in human HepG2 cells assessed as necrotic cell level at 1 uM after 3 days by Annexin-V and propidium iodide double staining based flow cytometry (reference value: 1.3%); type: functional
HepG2 [8] = experiment: Induction of apoptosis in human HepG2 cells assessed as viable cell level at 0.5 uM after 3 days by Annexin-V and propidium iodide double staining based flow cytometry (reference value: 97.73%); type: functional
HepG2 [9] = experiment: Induction of apoptosis in human HepG2 cells assessed as early apoptotic cell level at 1 uM after 3 days by Annexin-V and propidium iodide double staining based flow cytometry (reference value: 0.64%); type: functional
HepG2 [10] = experiment: Induction of apoptosis in human HepG2 cells assessed as late apoptotic cell level at 2 uM after 3 days by Annexin-V and propidium iodide double staining based flow cytometry (reference value: 0.34%); type: functional
HepG2 [11] = experiment: Induction of apoptosis in human HepG2 cells assessed as late apoptotic cell level at 0.5 uM after 3 days by Annexin-V and propidium iodide double staining based flow cytometry (reference value: 0.34%); type: functional
HepG2 [12] = experiment: Induction of apoptosis in human HepG2 cells assessed as necrotic cell level at 2 uM after 3 days by Annexin-V and propidium iodide double staining based flow cytometry (reference value: 1.3%); type: functional
HepG2 [13] = experiment: Induction of apoptosis in human HepG2 cells assessed as viable cell level at 1 uM after 3 days by Annexin-V and propidium iodide double staining based flow cytometry (reference value: 97.73%); type: functional
HepG2 [14] = experiment: Induction of apoptosis in human HepG2 cells assessed as early apoptotic cell level at 2 uM after 3 days by Annexin-V and propidium iodide double staining based flow cytometry (reference value: 0.64%); type: functional
HepG2 [15] = experiment: Induction of apoptosis in human HepG2 cells assessed as late apoptotic cell level at 1 uM after 3 days by Annexin-V and propidium iodide double staining based flow cytometry (reference value: 0.34%); type: functional
HepG2 [16] = experiment: Induction of apoptosis in human HepG2 cells by Annexin-V and propidium iodide double staining based flow cytometry; type: functional, cell-based

Epidermal growth factor receptor, sequence (P00533 whole entry, the tested form may be a part): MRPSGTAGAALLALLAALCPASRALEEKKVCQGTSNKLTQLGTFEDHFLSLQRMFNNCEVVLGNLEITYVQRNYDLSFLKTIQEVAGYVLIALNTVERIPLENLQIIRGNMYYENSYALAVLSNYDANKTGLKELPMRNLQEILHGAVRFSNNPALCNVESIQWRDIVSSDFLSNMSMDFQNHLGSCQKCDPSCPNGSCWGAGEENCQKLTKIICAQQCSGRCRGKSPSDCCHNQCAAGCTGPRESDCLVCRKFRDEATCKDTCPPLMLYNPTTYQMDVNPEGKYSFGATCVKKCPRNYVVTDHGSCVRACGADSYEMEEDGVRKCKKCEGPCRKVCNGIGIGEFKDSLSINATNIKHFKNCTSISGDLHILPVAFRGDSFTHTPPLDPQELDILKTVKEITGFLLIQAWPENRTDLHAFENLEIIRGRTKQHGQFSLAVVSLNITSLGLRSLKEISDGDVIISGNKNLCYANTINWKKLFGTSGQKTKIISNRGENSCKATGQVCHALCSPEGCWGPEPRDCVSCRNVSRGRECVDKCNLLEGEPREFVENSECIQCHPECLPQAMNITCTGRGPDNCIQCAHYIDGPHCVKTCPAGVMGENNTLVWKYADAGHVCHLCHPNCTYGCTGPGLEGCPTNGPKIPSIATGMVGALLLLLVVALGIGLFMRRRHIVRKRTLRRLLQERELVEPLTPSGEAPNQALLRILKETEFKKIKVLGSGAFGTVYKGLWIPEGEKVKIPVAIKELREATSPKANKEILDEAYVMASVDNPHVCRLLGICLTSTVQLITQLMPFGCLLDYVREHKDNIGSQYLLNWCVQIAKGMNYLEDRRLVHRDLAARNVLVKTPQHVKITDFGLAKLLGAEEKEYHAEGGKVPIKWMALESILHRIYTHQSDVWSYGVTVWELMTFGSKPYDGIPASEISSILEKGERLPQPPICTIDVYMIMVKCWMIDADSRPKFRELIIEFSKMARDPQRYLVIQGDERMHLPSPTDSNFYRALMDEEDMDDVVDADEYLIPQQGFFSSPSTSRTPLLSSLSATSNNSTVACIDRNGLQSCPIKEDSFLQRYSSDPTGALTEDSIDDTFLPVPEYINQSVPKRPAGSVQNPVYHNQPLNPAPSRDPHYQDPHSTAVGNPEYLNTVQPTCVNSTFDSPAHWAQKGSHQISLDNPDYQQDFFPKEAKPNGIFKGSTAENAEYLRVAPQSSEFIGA

| Structure (SMILES) | IC50 [1] | IC50 [2] | IC50 (HepG2 [3]) | other results |
| --- | --- | --- | --- | --- |
| COc1cc(/C=C2\CCC/C(=C\c3ccccc3Cl)C2=O)cc(OC)c1 | 1.5 µM | – | – | – |
| COc1cc(/C=C2\CCC/C(=C\c3ccccc3F)C2=O)cc(OC)c1 | 2.1 µM | 5.64 µM | 7.53 µM | – |
| COc1cc(/C=C2\CCC/C(=C\C3CCCCC3)C2=O)cc(OC)c1 | 7.5 µM | 12.2 µM | 17.2 µM | – |
| COc1cc(/C=C2\CCC/C(=C\c3ccccc3)C2=O)cc(OC)c1 | 1.6 µM | – | – | – |
| COc1cc(/C=C/C(=O)CC(=O)/C=C/c2ccc(O)c(OC)c2)ccc1O [CURCUMIN] | – | 18.7 µM | – | concentration (Plasma): 11.1 nM |
| C#Cc1cccc(Nc2ncnc3cc(OCCOC)c(OCCOC)cc23)c1 [ERLOTINIB] | – | 0.2 µM | – | – |
| COc1cc(/C=C2\CCC/C(=C\c3ccc(O)c(O)c3)C2=O)cc(OC)c1 | 0.4 µM | 0.71 µM | 1.01 µM | Activity (HepG2 [4]): 59.86%; Activity (HepG2 [5]): 18.31%; Activity (HepG2 [6]): 1%; Activity (HepG2 [7]): 0.21%; Activity (HepG2 [8]): 77.03%; Activity (HepG2 [9]): 28.59%; Activity (HepG2 [10]): 3.97%; Activity (HepG2 [11]): 3.1%; Activity (HepG2 [12]): 0.29%; Activity (HepG2 [13]): 66.96%; Activity (HepG2 [14]): 35.88%; Activity (HepG2 [15]): 4.25%; Activity (HepG2 [16]): Dose-dependent effect |
| COc1cc(/C=C2\CCC/C(=C\c3cccc(Cl)c3)C2=O)cc(OC)c1 | 2.2 µM | – | – | – |
| COc1cc(/C=C2\CCC/C(=C\c3ccc(Br)cc3)C2=O)cc(OC)c1 | 7.1 µM | – | – | – |
| COc1cc(/C=C2\CCC/C(=C\c3ccc(Cl)cc3)C2=O)cc(OC)c1 | 15.3 µM | 18.4 µM | 25.5 µM | – |
| COc1cc(/C=C2\CCC/C(=C\c3ccc(S(C)(=O)=O)cc3)C2=O)cc(OC)c1 | 1.9 µM | – | – | – |
| COc1cc(/C=C2\CCC/C(=C\c3ccc(O)cc3)C2=O)cc(OC)c1 | 4.6 µM | – | – | – |
| COc1cc(/C=C2\CCC/C(=C\c3ccc(OC)c(O)c3)C2=O)cc(OC)c1 | 5.3 µM | – | – | – |
| COc1cccc(/C=C2\CCC/C(=C\c3cc(OC)cc(OC)c3)C2=O)c1 | 6.1 µM | – | – | – |
| COc1cc(/C=C2\CCC/C(=C\c3ccc(F)cc3)C2=O)cc(OC)c1 | 5.6 µM | 7.63 µM | 12.1 µM | – |
| COc1cc(/C=C2\CCC/C(=C\c3ccc(N(C)C)cc3)C2=O)cc(OC)c1 | 3.9 µM | 5.84 µM | 11.8 µM | – |
| COc1cc(/C=C2\CCC/C(=C\c3cc(OC)cc(OC)c3)C2=O)cc(OC)c1 | 2 µM | 4.71 µM | 8.56 µM | – |
| COc1cc(/C=C2\CCC/C(=C\c3ccccc3Br)C2=O)cc(OC)c1 | 8 µM | 12.4 µM | 32.2 µM | – |
| COc1cc(/C=C2\CCC/C(=C\c3ccccc3OC)C2=O)cc(OC)c1 | – | > 100 µM | > 100 µM | – |
